The target in series [1] is Mothers against decapentaplegic homolog 2 (Homo sapiens) (UniProt Q15796). Nature of the series: Inhibition of TGF-beta induced SMAD2 phosphorylation in human A549 cells at 5 to 10 uM pretreated with compound for 2 hrs followed by TGF-beta stimulation by Western blot analysis. Format: cell-based. The note with it: dose microM 5-10, time 2.0 hrs. The method in brief: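 A549 cells pre-treated 2 h at 5 and 10 μM, then stimulated with 1 ng/mL TGF-β for 30 min. Lysates probed by western blot for phospho-SMAD2, SMAD2, phospho-SMAD3 and SMAD3. GAPDH served as loading control.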
Sequence of Mothers against decapentaplegic homolog 2 (Homo sapiens) (Q15796 whole entry): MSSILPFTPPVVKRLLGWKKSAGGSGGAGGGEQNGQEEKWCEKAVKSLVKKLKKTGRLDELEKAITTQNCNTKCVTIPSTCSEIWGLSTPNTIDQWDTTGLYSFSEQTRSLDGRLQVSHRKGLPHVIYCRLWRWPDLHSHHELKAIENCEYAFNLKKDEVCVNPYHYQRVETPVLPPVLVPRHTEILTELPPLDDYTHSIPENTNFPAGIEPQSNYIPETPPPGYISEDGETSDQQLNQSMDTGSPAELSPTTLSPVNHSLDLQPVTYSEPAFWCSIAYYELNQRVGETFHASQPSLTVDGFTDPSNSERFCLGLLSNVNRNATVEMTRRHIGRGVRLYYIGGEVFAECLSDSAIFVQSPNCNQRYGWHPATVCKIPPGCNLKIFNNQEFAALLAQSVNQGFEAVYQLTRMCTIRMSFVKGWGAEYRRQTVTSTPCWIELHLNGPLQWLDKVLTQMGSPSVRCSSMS
A general note: In western blotting, separated proteins are transferred to a membrane and probed.

A short description of series [2]: Solubility of the compound in water. Format: physicochemical. The gist of the method: (§1)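 Solubility of free base or HCl salt measured in pure water and in phosphate buffer pH 7.4 at room temperature, quantified by HPLC.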
The nature of series [3]: Solubility of the compound in PBS buffer at pH 7.4. Format: physicochemical. The method in brief:
as §1

Another series concerns A549. The experiment in a line: Cytotoxicity against human A549 cells assessed as inhibition of cell growth by MTT assay. Format: functional. The note with it: read-out: TD50 (the source's name). The gist of the method: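 A549 cell growth measured by MTT assay. Value is the concentration giving 50% growth inhibition relative to controls, mean of three experiments.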
Background: Tetrazolium assays rely on reduction of a dye to a coloured formazan, in cell work by metabolically active cells.

The target of series [4] is Mothers against decapentaplegic homolog 3 (Homo sapiens) (UniProt P84022). The note with it: NIH3T3.
Sequence of Mothers against decapentaplegic homolog 3 (Homo sapiens) (P84022 2-425 limits assumed): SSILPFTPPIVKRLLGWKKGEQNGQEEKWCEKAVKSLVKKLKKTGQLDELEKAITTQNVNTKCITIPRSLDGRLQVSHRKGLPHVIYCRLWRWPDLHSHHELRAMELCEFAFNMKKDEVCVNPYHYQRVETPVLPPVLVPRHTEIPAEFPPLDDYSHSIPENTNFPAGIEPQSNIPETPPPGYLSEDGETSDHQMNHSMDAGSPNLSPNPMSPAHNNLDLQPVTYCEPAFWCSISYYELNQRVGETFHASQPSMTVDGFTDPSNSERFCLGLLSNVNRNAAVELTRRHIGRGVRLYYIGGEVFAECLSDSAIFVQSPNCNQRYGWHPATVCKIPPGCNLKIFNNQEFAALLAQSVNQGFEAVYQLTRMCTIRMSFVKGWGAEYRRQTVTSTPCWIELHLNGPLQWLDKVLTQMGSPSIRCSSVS
Series [5] relates to Lewis lung carcinoma. Nature of the series: Antitumor activity against mouse Lewis lung carcinoma cells allografted in ip dosed C57BL/6 mouse assessed as reduction in tumor weight administered for 20 consecutive days. The note with it: dose microg/g 1.25-5, time 20.0 day.
For series [6], the system named is Lewis lung carcinoma. The experiment in a line: Antitumor activity against mouse Lewis lung carcinoma cells allografted in ip dosed C57BL/6 mouse assessed as reduction in tumor volume administered for 20 consecutive days. The note with it: dose microg/g 1.25-5, time 20.0 day.
The subject of the next series is Mus musculus. Nature of the series: Induction of NK-mediated antitumor immunity in ip dosed C57BL/6 mouse allografted with mouse Lewis lung carcinoma cells assessed as increase in NK cell infiltration in tumor by immunofluorescent staining based assay. Conditions: dose microg/g 1.25-5.

≈ marks a conversion by molar mass, not a printed value. Calls of active or inactive are those of the source. The rule behind the calls is not given here.

Consider `COc1ccc(CN2CC/C(=C\c3c(-c4ccccc4)n(C)c4ncccc34)C2=O)cc1OC`, for which the inhibition entry in series [1] is “inactive”.

Turning to `COc1cc2c(cc1OC)CN(C(=O)/C=C/c1c(-c3ccccc3)n(C)c3ncccc13)CC2.Cl`, the solubility turned out to be 141 µg/mL in series [2] and 6 µg/mL in series [3]. For the same molecule, in the series with A549, the CC50 amounted to 18.7 µM. In series [4], this molecule showed an ED50 of 4.53 µM.

`Cc1nc(C)c(CN2CC/C(=C\c3c(-c4ccccc4)n(C)c4ncccc34)C2=O)nc1C` [listing 1 of 2 here]: the inhibition entry in series [1] was “inactive”. Further, the Activity result with Lewis lung carcinoma [5], with Lewis lung carcinoma [6] and in the series on Mus musculus was “Dose-dependent effect” throughout.

Turning to `Cc1nc(C)c(CN2CC/C(=C\c3c(-c4ccccc4)n(C)c4ncccc34)C2=O)nc1C` [listing 2 of 2 here], in series [3], the solubility came out at 14 µg/mL (≈ 32 µM). Further, in the series on A549, the CC50 was 22 µM.

Take `Cc1nc(C)c(CN2CC/C(=C\c3c(-c4ccccc4)n(C)c4ncccc34)C2=O)nc1C.Cl`: the solubility in series [2] (water) was > 94000 µg/mL.

As a reminder, the solubility is the dissolved amount per volume that the medium holds. Higher therefore signals a readily soluble substance.

These data come from ChEMBL document CHEMBL4665722, “Discovery of a novel selective water-soluble SMAD3 inhibitor as an antitumor agent” (Bioorg Med Chem Lett, 2020).
